Hits are enriched below; roughly 1.9% of the tested compounds scored in any of these assays.
M5 PAM: positive allosteric modulators of human muscarinic M5 receptor. P08912. CHO-K1 hM5, Fluo-8 calcium, ACh EC20 PAM; 0% = ACh EC20, 100% = ACh EC100. activation, % at 3 µM. 0.3% of 360,000 active;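 active = activation above the run cutoff, the mean activation of all test compounds plus 3 SD, cut at about 18% in these data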
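System: CHO-K1 cell line with stable human muscarinic M5 receptor expression | Also added: EC20 acetylcholine as agonist stimulus | Compound: One concentration, 3 µM final (nominal) | Timing: Fluo-8 loading 80 min at 37 °C plus 30 min room temperature | Measured by: Fluo-8 calcium dye fluorescence, kinetic read | Read-out basis: % activation, ACh-normalized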
CHRM4 antagonist: CHRM4 antagonism in calcium assay | P08173 | CHO-hM4 cells, ACh EC80, Fluo-8 calcium fluorescence | inhibition, % at 3 µM | 0.73% of 360,000 active;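 active = inhibition above its plate's cutoff, the mean inhibition of sample wells plus 3 SD, cut at about 27% in these data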
Target sequence (P08173 whole entry, looked up): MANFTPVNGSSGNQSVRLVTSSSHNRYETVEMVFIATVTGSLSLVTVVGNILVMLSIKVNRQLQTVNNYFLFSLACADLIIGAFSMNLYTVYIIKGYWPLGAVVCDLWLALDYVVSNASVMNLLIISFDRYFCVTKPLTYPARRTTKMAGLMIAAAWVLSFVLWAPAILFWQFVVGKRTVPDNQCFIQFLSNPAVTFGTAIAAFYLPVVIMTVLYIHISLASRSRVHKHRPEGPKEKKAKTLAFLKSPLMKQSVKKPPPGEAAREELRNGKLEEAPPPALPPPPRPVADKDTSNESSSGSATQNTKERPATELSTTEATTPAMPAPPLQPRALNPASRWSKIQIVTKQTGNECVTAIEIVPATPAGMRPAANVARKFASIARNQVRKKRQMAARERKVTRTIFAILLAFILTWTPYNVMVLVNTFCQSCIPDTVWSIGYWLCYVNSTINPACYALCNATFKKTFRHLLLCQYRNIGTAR
CHRM4 agonist: CHRM4 agonism in calcium assay | CHO-K1 hM4/Gqi5, Fluo-8 calcium fluorescence; vehicle 0%, full acetylcholine response 100% | activation, % at 3 µM | 0.14% of 360,000 active | AID 624127;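 active = activation above the run mean over all test wells plus 3 SD, cut at about 32% in these data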;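 note: peak over basal fluorescence ratio per well then scaled between controls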
CHRM4 PAM: positive allosteric modulators of human muscarinic M4 receptor; activation, % at 3 µM; CHO-K1 hM4/Gqi5, Fluo-8 calcium fluorescence, ACh EC20; 0% = ACh EC20, 100% = maximal ACh; 0.4% of 360,000 active; P08173;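 active = activation above its plate's cutoff, the mean activation of sample wells plus 3 SD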
CHRM5 antagonist: blocks acetylcholine activation of human M5 receptor; P08912; 0.59% of 360,000 active; CHO-hM5 cells, Fluo-8 calcium fluorescence, ACh EC80; inhibition, % at 3 µM;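 active = inhibition above a per-plate cutoff, the mean of that plate's test compounds plus 3 SD, cut at about 27% in these data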
M5 ag: CHRM5 agonism in calcium assay; P08912; CHO-K1 hM5 cells, Fluo-8 calcium fluorescence; 0% DMSO wells, 100% maximal acetylcholine response; activation, % at 3 µM; 0.19% of 360,000 active; AID 624037;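 active = activation above the run's mean over test compounds plus 3 SD, cut at about 23% in these data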;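 note: signal is peak over basal fluorescence ratio across the kinetic read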
Each line names hits and unclear results; the compound was inactive in the other large screens.

CCN(CC(=O)N1CCCC1)S(=O)(=O)c1ccccc1	none
CCOC(=O)Cn1c2c(c(=N)c3c1CCC3)CCC2	none
CC(C)(C)NC(=O)Cn1nnc(-c2ccccc2NC(=O)c2cnccn2)n1	none
CC(C)c1nc(SCC(=O)NCC2CCCO2)c2c(=O)n(C)c(=O)n(C)c2n1 (stereo unspecified)	none
COC(=O)c1cc(COC(=O)CNC(=O)c2ccc(Br)cc2)oc1C	none
CCC1(c2ccc(OC)cc2)NC(=O)N(CC(=O)N2CCc3ccccc32)C1=O (stereo unspecified)	M5 ag 38.7
Cc1ccc(C(C)n2cc(C(=O)NCc3cccnc3)nn2)cc1 (stereo unspecified)	M5 PAM 18
CCOC(=O)CCCCCC(=O)Nc1ccc2c(c1)C(=O)N([C@@H](C)CO)C[C@@H](C)[C@H](CN(C)S(=O)(=O)c1cccs1)OCCCC[C@H](C)O2	none
COc1ccccc1C(=O)N(Cc1ccc(Cl)cc1)C1CCS(=O)(=O)C1 (stereo unspecified)	none
O=C(NC(NNc1ccc([N+](=O)[O-])cc1)(C(F)(F)F)C(F)(F)F)c1ccc(Cl)cc1	CHRM5 antagonist 27
CCN(CC)c1c([N+](=O)[O-])c(=O)n(C)c2ccccc12	none
COc1ccc(-c2csc(N(CCCN(C)C)C(=O)c3cccs3)n2)cc1	CHRM5 antagonist 38
CCOc1ccc(OCCSc2nc3ccccc3[nH]2)cc1	none
Cc1ccc(C(=O)NCC(=O)OC(C)C(=O)NC2CCCc3ccccc32)cc1 (stereo unspecified)	none
CCOC(=O)[C@H]1[C@H]2COc3ccccc3[C@@H]2N2C(=O)c3cc(OC)c(OC)cc3NC(=O)[C@@]12C	CHRM4 antagonist 35
COCC(C)NC(=S)Nc1ccccc1[N+](=O)[O-] (stereo unspecified)	M5 PAM 19.6
O=C(COC(=O)CN1C(=O)c2cccc([N+](=O)[O-])c2C1=O)NC1CCS(=O)(=O)C1 (stereo unspecified)	none
O=C(CN1CCN(C(=O)c2cc(C3CC3)nn2-c2ccccc2)CC1)Nc1ccc(F)cc1	none
CCN(CC)c1ccc(S(=O)(=O)N2CCOCC2)cc1NC(=O)COC(=O)/C=C/c1ccccc1	none
O=C(CCNC(=O)N1CC(=O)Nc2ccccc21)NCc1cccc(C(F)(F)F)c1	none
CN(C)CCC=C1c2ccccc2C=Cc2ccccc21	CHRM4 antagonist 99, CHRM5 antagonist 99
O=C(O)CCC(=O)Nc1sc2c(c1C(=O)Nc1ccccc1)CCCCC2	CHRM4 antagonist 40
Cn1nc(C(=O)NCc2cccnc2)c2ccccc2c1=O	M5 PAM 20
CC(C)CC[n+]1ccccc1/C=C/c1ccc(N(C)C)cc1	CHRM5 antagonist 29
Cc1ccc(NC(=O)C2CCN(S(=O)(=O)c3ccc4c(c3)NC(=O)C(C)S4)CC2)cc1C (stereo unspecified)	CHRM5 antagonist 36
Cc1cnc(CNC(=O)c2ccc3sc([C@H]4C[C@H](O)[C@@H](CO)O4)nc3c2)cn1	none
CCOC(=O)c1oc2ccc(CNC3CCCCC3)c(Cl)c2c1C	CHRM4 antagonist 55
Cc1ccc(/C=N/NC(=O)Cc2ccc(Cl)cc2)c(O)c1	none
CN(C)C(=S)Oc1ccccc1C1(C)OCCO1	none
O=C(NCCCO)c1nnc(Cc2c(F)cccc2Cl)o1	CHRM4 PAM 29.2
C[N+]1(C)CCC(OC(=O)C(O)(c2ccccc2)C2CCCC2)C1 (stereo unspecified)	CHRM4 antagonist 99, CHRM5 antagonist 98

From PubChem BioAssay
